The subject of series [1] is quantified cysteines in the human proteome (22Rv1 cells). The series can be described thus: Cysteine-directed MS-ABPP. In kind it is binding. The following applies: 20 µM, 3 h, in situ; 22Rv1 and Ramos. The essentials: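 22Rv1 cells were plated at 15 million cells per 15-cm dish and treated the next day. Ramos cells were adjusted to 3 × 10⁶ cells/mL and rested 30 min before treatment. Cells got 20 μM test compound in situ for 3 h, then were washed in cold DPBS and frozen. Cells were probe-sonicated in cold PBS, and 2 mg/mL lysate was labelled with IA-DTB (10 mM DMSO stock) for 1 h at room temperature in the dark. Cysteines were quantified by LC-MS/MS/MS against DMSO.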

The next series concerns mouse DRG neurons. As to the kind of experiment: Vacor-induced neurite degeneration in mouse DRG neurons. The class given is cell-based. The conditions noted are these: for Degeneration Index (%): +50 μM Vacor alone.
A further series has as its system rat DRG neurons. In kind it is cell-based. The following applies: 48 h.
The subject of a further series is SARM1-C311A. As to the kind of experiment: Gel-ABPP, in situ, SARM1-C311A mutant expressed in HEK293T cells. In kind it is binding, human. The conditions noted are these: 20 µM, 1 h. The essentials: (§1)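 N-terminally FLAG-tagged human SARM1 (WT or C311A) was transiently expressed in HEK293T cells and treated 48 h post-transfection. Cells got either alkyne probe alone (20 μM, 1 h, in situ) or 3 h compound pretreatment followed by probe. Lysates (ice-cold DPBS with protease inhibitors, 1.0 mg/mL) underwent 1 h CuAAC with rhodamine-azide/TCEP/TBTA/CuSO₄. Analysis was SDS-PAGE in-gel fluorescence with background-subtracted band intensities; IC₅₀ by four-parameter fit; three independent experiments.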

Series [2] deals with WT-SARM1. The series can be described thus: Gel-ABPP, in situ, WT-SARM1 recombinantly expressed in HEK293T cells. The class given is binding, human. The following applies: 1 h. The gist of the method:
as §1

Series [3] has as its system WT-SARM1. As to the kind of experiment: Gel-ABPP, in vitro treatment, WT-SARM1 recombinantly expressed in HEK293T cells. The conditions noted are these: 1 h; for effect of metabolite on MY-13B engagement of SARM1: 0.125-1 mM, MY-13B 20 µM. In kind it is binding, human.
The test system of a further series is mouse SARM1. The series can be described thus: Gel-ABPP, in situ, mouse SARM1 recombinantly expressed in HEK293T cells. In kind it is binding. The following applies: 20 µM, 1 h, compared with human SARM1.
The subject of a further series is SARM1. The following applies: cited from earlier work.
The target of another series is T1, endogenous SARM1 (Homo sapiens, UniProt Q6SZW1).
T1 sequence (Q6SZW1 28-724): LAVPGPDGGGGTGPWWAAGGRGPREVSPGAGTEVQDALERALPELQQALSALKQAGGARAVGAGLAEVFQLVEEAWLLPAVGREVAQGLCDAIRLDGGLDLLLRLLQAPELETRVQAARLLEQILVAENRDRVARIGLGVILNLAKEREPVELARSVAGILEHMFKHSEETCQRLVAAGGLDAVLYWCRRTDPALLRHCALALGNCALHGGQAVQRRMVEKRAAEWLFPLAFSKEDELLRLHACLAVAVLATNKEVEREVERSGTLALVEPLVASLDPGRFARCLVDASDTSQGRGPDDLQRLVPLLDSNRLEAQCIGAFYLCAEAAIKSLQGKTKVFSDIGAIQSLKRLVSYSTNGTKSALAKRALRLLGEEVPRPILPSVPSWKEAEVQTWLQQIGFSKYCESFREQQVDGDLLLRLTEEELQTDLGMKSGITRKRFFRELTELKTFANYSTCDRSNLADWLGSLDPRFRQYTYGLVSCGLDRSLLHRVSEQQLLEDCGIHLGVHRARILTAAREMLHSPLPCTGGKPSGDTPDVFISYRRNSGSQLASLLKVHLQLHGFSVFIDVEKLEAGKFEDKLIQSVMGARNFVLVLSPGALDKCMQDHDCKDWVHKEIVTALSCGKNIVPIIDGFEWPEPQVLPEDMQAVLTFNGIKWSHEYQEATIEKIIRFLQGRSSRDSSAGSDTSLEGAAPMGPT
The class given is cell-based. The conditions noted are these: SH-SY5Y cells, vacor 50 µM, 0-8 h. The gist of the method:
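SH-SY5Y cells were pretreated in situ with compound for 3 h (0.1% DMSO), then given 50 μM vacor for 4 h. Pellets were resuspended in DPBS and quenched with cold methanol:acetonitrile (1:1) containing 100 pmol 8-Br-cADPR internal standard. Extraction used three freeze/sonication cycles, −20 °C for 1 h, centrifugation, drying and resuspension. cADPR was measured by LC-MS/MS, normalized to total protein; mean ± SEM of three independent experiments.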

The text below walks through data of publication PMC9436332 (Proceedings of the National Academy of Sciences of the …, 2022).

“Also recorded” adds a separate entry of the source.

Regarding `C=CC(=O)N1[C@@H](c2ccc3c(c2)OCO3)c2[nH]c3ccccc3c2C[C@H]1C(=O)NC` [MY-9A], the “off-target cysteines also engaged by the SARM1-inactive enantiomers” value in series [1] is “DCTN4_C258, KEAP1_C151, PTGES2_C110, and UBR1_C1603”. In the series on mouse DRG neurons (1–20 µM, vacor 50 µM, over 48 h), the “blockade of vacor-induced neurite degeneration” value was “ineffective”. In addition, the “prevention of vincristine-induced neurite degeneration” value in the series with rat DRG neurons (40 nM vincristine) is on record as “weak activity”.

Regarding `C#CCNC(=O)[C@@H]1Cc2c([nH]c3ccccc23)[C@H](c2ccc3c(c2)OCO3)N1C(=O)C=C` [MY-13A], in the series on SARM1-C311A, the “reactivity of alkyne probe with SARM1-C311A (gel-ABPP)” value is given as “very low reactivity”.

Take `C#CCNC(=O)[C@H]1Cc2c([nH]c3ccccc23)[C@@H](c2ccc3c(c2)OCO3)N1C(=O)C=C` [MY-13B]: the “reactivity of alkyne probe with WT-SARM1 (gel-ABPP)” value in the series with WT-SARM1 [2] (20 µM) is “reacted strongly”. The “reactivity of alkyne probe with SARM1-C311A (gel-ABPP)” value in the series on SARM1-C311A is on record as “very low reactivity”. Moreover, the “reactivity of alkyne probe with SARM1 in vitro” value in the series on WT-SARM1 [3] (20 µM) was “stereoselective reactivity; also recorded: maintained stereoselective engagement”. In addition, the “labeling of recombinant mouse SARM1 by alkyne probe” value in the series with mouse SARM1 was “lower extent of labeling”.

As for `NC(=O)c1ccc[n+]([C@@H]2O[C@H](COP(=O)([O-])OP(=O)(O)OC[C@H]3O[C@@H](n4cnc5c(N)ncnc54)[C@H](O)[C@@H]3O)[C@@H](O)[C@H]2O)c1` [NAD^+, nicotinamide adenine dinucleotide, reference compound], the “effect of metabolite on MY-13B engagement of SARM1” value in the series with WT-SARM1 [3] is on record as “neither metabolite affected MY-13B engagement”.

For `NC(=O)c1ccc[n+]([C@@H]2O[C@H](COP(=O)([O-])O)[C@@H](O)[C@H]2O)c1` [NMN, nicotinamide mononucleotide, reference compound], the “effect of metabolite on MY-13B engagement of SARM1” value in the series on WT-SARM1 [3] is “neither metabolite affected MY-13B engagement”.

For `COC(=O)c1c(C)nc(C)c(C(=O)OCC(C)C)c1-c1ccccc1N=O` [dHNN, dehydronitrosonisoldipine, reference compound], the “engagement of SARM1_C311 (effect on MY-13B reactivity)” value with WT-SARM1 [2] (5–50 µM, 3 h pretreatment, MY-13B 20 µM) is on record as “did not observe substantial alterations in MY-13B reactivity”. The “effect of C311 mutagenesis on inhibitory activity” value with SARM1 is “only modestly impaired (∼twofold)”.

Turning to `O=C(NCc1cccnc1)Nc1ccc([N+](=O)[O-])cc1` [vacor], the “induction of cADPR production” value at endogenous SARM1 was “robust, time-dependent production of cADPR”. Moreover, the “Degeneration Index (%)” value in the series on mouse DRG neurons (8 h) is recorded as around 60%; in the series with mouse DRG neurons (24 h), “full degeneration”.

Turning to `CC[C@]1(O)C[C@H]2CN(CCc3c([nH]c4ccccc34)[C@@](C(=O)OC)(c3cc4c(cc3OC)N(C=O)[C@H]3[C@@](O)(C(=O)OC)[C@H](OC(C)=O)[C@]5(CC)C=CCN6CC[C@]43[C@@H]65)C2)C1` [vincristine, reference compound], the “induction of neurite degeneration” value in the series on rat DRG neurons (vincristine 40 nM) is listed as “robust neurite degeneration”.
